Experimental data from different studies.
Target: Rho-associated protein kinase 2 (ROCK2, Homo sapiens, UniProt O75116)

Cn1cc(Cl)c2c(Oc3c(F)cc(Nc4cc(Cl)nc(N)n4)cc3F)ccnc21 gave a remaining binding of 83% (cell-free assay; competition with immobilised ligand; 0.1 µM).
For Nc1ncc2c(n1)-c1c([nH]c3ccc(C#CC4CC4)cc13)CCCC2, the remaining binding was 75% (binding; competition with immobilised ligand; 1 µM).
The remaining binding of C[C@@H]1CN(c2ccc3ncc(-c4ccc5[nH]nc(C6CC6)c5c4)n3n2)C[C@H](C)O1 is reported as 69% (binding; competition with immobilised ligand; 50 nM).
Cc1cc(-n2nc(Cc3cc(F)cc(C(F)(F)F)c3)nc2C)ccc1C(N)=O has a remaining binding of 96% (cell-free assay; competition with immobilised ligand; 1 µM).
CNC(=O)[C@@H]1CC[C@@H](n2c(-c3ccc4cnccc4c3)nc3ccc(C(=O)NCc4cccc(C(N)=O)c4)cc32)C1 has a remaining binding of 100% (binding; competition with immobilised ligand; 1 µM).
With N#CC1(c2ccccn2)CCN(Cc2cc(C(=O)N3CCCC3)c(=O)n3ccccc23)CC1 the remaining binding was 72% (cell-free assay; competition with immobilised ligand; 1 µM).
O=C(c1ccc(Nc2ncc(Cl)c(-c3cc4ccccc4s3)n2)cc1)N1CCC(N2CCCC2)CC1 gave a remaining binding of 7.2% (binding; competition with immobilised ligand; 1 µM).
The remaining binding of CN(CCCC(F)(F)F)c1nccc(-c2cnn3ncccc23)n1 is reported as 100% (binding; 1 µM).
C[C@@H](c1cccc(C#N)c1)n1cc(Cl)cc(C(N)=O)c1=N has a remaining binding of 90% (cell-free assay; competition with immobilised ligand; 1 µM).
COc1ccnn2ncc(-c3ccnc(N(C)C)n3)c12 has a remaining binding of 100% (binding; 1 µM).
For O=C(NCCCN1CCOCC1)c1ccc(Nc2nccc(-c3cc4ccccc4s3)n2)cc1, the remaining binding was 46% (binding; competition with immobilised ligand; 1 µM).
The remaining binding of FC(F)(F)Oc1cccc(-c2cnc3ccc(-c4ccncc4)nn23)c1 is reported as 42% (binding; competition with immobilised ligand; 5 µM).
With COc1cnc(Nc2cccc(S(N)(=O)=O)c2)nc1N1CCN(c2ccccc2)C(=O)C1 the remaining binding was 78% (binding; competition with immobilised ligand; 1 µM).
CCN1CCN(Cc2ccc(C(=O)Nc3ccc(C)c(Oc4ccc5c(c4)CC(=O)N5)c3)cc2C(F)(F)F)CC1 gave a remaining binding of 74% (binding; competition with immobilised ligand; 1 µM).
CC1=C(C#N)C(c2ccc3c(c2)c(NC(=O)c2ccccc2C)nn3C)C(C#N)=C(C)N1 has a remaining binding of 93% (cell-free assay; competition with immobilised ligand; 1 µM).
O=C(NCC1CCOCC1)c1n[nH]cc1NC(=O)c1c(F)cccc1F gave a remaining binding of 64% (binding; competition with immobilised ligand; 1 µM).
For N[C@@H]1CCN(c2nccc(-c3cnn4ncccc34)n2)C1, the remaining binding was 100% (binding; 1 µM).
For CNC(=O)Nc1ccc2c(c1)CC[C@@]21OC(=O)N(CC(=O)N(Cc2ccc(F)cc2)[C@@H](C)C(F)(F)F)C1=O, the remaining binding was 96% (cell-free assay; competition with immobilised ligand; 1 µM).
CC1CCCN1c1nccc(-c2cnn3ncccc23)n1 (stereo not drawn) gave a remaining binding of 100% (binding; 1 µM).
With O=C(NCCCN1CCOCC1)c1ccc(Nc2ncc(Cl)c(-c3ccc(Cl)s3)n2)cc1 the remaining binding was 61% (binding; competition with immobilised ligand; 1 µM).
F[C@@H]1CCN(c2nccc(-c3cnn4ncccc34)n2)C1 has a remaining binding of 100% (binding; 1 µM).
O=C(NCCCC1CCCCC1)c1ccc(CNC(=O)c2cnn(-c3ccccc3)c2C(F)(F)F)cc1 gave a remaining binding of 100% (cell-free assay; competition with immobilised ligand; 0.1 µM).
For c1cnn2ncc(-c3ccnc(N4CCC45COC5)n3)c2c1, the remaining binding was 70% (binding; 1 µM).
C=CC(=O)N1CCC(C(=O)NCC(=O)N2CCN(c3nc(-c4cnc(N)nc4C(F)F)nc(N4CCOCC4)n3)CC2)CC1 has a remaining binding of 90% (binding; competition with immobilised ligand; 1 µM).
